From ChEMBL document CHEMBL1143246, “Design and synthesis of bicyclic pyrimidinones as potent and orally bioavailable HIV-1 integrase inhibitors” (J Med Chem, 2008)

What was measured:
[1] = test system: Human immunodeficiency virus 1; assay: Antiviral activity against HIV1 in human MT4 cell assessed as inhibition of virus spread in presence of 10% fetal bovine serum; assay type: functional; settings: Human immunodeficiency virus 1, MT4; read-out: CIC95
Summary of the method: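 Spread of HIV-1 infection in MT-4 human T-lymphoid cell culture with 10% fetal bovine serum; CIC95 is the concentration inhibiting spread by ≥95%; mean of at least three independent experiments.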

[2] = test system: Human immunodeficiency virus 1; assay: Antiviral activity against HIV1 in human MT4 cell assessed as inhibition of virus spread in presence of 50% normal human serum; assay type: functional; settings: Human immunodeficiency virus 1, MT4; read-out: CIC95
Summary of the method: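 Spread of HIV-1 infection in MT-4 human T-lymphoid cell culture with 50% normal human serum; CIC95 is the concentration inhibiting spread by ≥95%; mean of at least three independent experiments.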

Liver microsomes = assay: Metabolic stability in rat liver microsomes in presence of UDPGA; assay type: ADME, Microsome
Liver = assay: Metabolic stability in dog liver microsomes in presence of UDPGA; assay type: ADME, Canis lupus familiaris, Microsome
[3] = Protein binding in rat plasma; assay type: ADME, cell-free; settings: read-out: PPB (converted)
Summary of the method: (§1)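 Plasma protein binding was measured by ultrafiltration after a 1 h incubation of compound in plasma at 37 °C.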

[4] = Protein binding in dog plasma; assay type: ADME, cell-free, Canis lupus familiaris; settings: read-out: PPB (converted)
Summary of the method: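 Plasma protein binding measured by ultrafiltration after incubation at 37 °C for 1 h.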

[5] = Oral bioavailability in rat at 3 mg/kg; assay type: ADME, organism-based; settings: in vivo
Summary of the method: (§2)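 In vivo PK: iv dosing in DMSO/PEG400/H₂O mixtures, oral dosing as methylcellulose suspension. Half-life was taken after iv dosing; AUC and Cmax after po dosing.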

[6] = Oral bioavailability in dog at 2 mg/kg; assay type: ADME, organism-based, Canis lupus familiaris; settings: in vivo; summary of the method: as §2
[7] = Oral bioavailability in rhesus monkey at 6.5 mg/kg; assay type: ADME, organism-based, Macaca mulatta; settings: in vivo
Summary of the method: (§3)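 Rhesus dosed 1 mg/kg iv in DMSO and 6.5 mg/kg po in 0.5% methylcellulose; plasma clearance and oral bioavailability.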

[8] = Plasma clearance in rat at 3 mg/kg, po or 3 mg/kg, iv; assay type: ADME, organism-based; summary of the method: as §2
[9] = Plasma clearance in dog at 1 mg/kg, iv or 2 mg/kg, po; assay type: ADME, organism-based, Canis lupus familiaris; summary of the method: as §2
[10] = Plasma clearance in rhesus monkey at 1 mg/kg, iv or 6.5 mg/kg, po; assay type: ADME, organism-based, Macaca mulatta; summary of the method: as §3
[11] = target: T1, DNA polymerase alpha catalytic subunit (Homo sapiens, UniProt P09884); assay: Inhibition of human DNA polymerase alpha
T1 sequence (P09884 whole entry): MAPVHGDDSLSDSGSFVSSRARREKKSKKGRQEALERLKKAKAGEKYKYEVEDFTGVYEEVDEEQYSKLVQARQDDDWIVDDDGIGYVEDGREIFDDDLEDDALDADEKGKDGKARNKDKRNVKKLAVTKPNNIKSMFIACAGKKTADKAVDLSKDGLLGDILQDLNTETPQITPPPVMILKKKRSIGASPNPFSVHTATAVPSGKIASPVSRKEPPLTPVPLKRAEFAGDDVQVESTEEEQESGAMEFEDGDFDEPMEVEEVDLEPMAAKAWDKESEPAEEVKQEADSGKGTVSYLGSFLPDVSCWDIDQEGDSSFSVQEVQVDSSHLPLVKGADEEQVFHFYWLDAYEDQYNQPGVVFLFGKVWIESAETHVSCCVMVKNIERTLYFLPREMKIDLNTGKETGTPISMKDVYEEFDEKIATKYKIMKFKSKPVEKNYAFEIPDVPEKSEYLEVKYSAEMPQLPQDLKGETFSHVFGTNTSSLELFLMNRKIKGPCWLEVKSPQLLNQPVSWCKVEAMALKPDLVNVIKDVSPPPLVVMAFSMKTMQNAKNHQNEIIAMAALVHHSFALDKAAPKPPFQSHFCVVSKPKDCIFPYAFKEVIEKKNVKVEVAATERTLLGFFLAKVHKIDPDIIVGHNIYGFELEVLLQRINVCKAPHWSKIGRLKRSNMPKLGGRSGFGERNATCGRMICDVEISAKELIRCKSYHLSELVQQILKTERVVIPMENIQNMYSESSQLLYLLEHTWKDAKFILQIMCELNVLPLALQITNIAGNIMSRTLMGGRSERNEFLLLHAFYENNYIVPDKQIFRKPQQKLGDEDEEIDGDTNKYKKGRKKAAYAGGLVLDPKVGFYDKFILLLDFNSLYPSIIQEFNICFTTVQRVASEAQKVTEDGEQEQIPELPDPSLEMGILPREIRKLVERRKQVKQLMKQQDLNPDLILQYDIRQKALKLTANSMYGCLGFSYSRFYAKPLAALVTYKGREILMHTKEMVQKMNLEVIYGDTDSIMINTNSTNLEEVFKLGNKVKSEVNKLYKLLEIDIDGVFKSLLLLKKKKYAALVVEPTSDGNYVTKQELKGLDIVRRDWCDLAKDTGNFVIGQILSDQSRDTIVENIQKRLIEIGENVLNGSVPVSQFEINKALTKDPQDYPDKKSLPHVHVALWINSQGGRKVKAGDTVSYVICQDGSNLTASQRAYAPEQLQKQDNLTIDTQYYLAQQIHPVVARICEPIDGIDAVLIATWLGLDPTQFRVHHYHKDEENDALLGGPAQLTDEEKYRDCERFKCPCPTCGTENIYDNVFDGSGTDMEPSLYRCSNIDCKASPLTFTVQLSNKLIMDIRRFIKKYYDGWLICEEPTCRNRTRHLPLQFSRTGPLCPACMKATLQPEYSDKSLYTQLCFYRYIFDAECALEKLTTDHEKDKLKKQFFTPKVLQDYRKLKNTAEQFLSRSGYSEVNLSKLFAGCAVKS

DNA polymerase beta = DNA polymerase beta (Homo sapiens, UniProt P06746); assay: Inhibition of human DNA polymerase beta
[12] = Inhibition of human DNA polymerase gamma
[13] = Inhibition of HIV-RNase-H; design: species or system Human immunodeficiency virus
[14] = Inhibition of HCV polymerase; design: species or system Hepacivirus hominis
[15] = target: Voltage-gated inwardly rectifying potassium channel KCNH2 (Homo sapiens, UniProt Q12809); assay: Inhibition of human ERG
Cytochrome P450 1A2 = target: T2, Cytochrome P450 1A2 (Homo sapiens, UniProt P05177); assay: Inhibition of CYP1A2; assay type: ADME
T2 sequence (P05177 whole entry): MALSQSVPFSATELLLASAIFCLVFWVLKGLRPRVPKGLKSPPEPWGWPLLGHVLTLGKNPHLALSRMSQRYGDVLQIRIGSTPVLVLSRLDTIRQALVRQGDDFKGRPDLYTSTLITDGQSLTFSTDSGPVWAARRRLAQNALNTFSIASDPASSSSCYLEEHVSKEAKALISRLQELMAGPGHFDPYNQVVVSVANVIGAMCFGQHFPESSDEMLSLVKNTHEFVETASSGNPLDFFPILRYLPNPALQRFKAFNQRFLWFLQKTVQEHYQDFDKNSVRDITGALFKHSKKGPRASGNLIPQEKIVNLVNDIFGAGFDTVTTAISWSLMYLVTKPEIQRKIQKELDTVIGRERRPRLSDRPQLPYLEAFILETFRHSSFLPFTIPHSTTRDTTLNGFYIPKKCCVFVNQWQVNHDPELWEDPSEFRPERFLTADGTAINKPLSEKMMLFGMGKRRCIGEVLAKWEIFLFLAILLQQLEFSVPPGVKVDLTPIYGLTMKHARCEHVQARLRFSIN

Cytochrome P450 2C19 = Cytochrome P450 2C19 (Homo sapiens, UniProt P33261); assay: Inhibition of CYP2C19; assay type: ADME
Cytochrome P450 2C9 = Cytochrome P450 2C9 (Homo sapiens, UniProt P11712); assay: Inhibition of CYP2C9; assay type: ADME
Cytochrome P450 2D6 = Cytochrome P450 2D6 (Homo sapiens, UniProt P10635); assay: Inhibition of CYP2D6; assay type: ADME
Cytochrome P450 3A4 = Cytochrome P450 3A4 (Homo sapiens, UniProt P08684); assay: Inhibition of CYP3A4; assay type: ADME
[16] = Protein binding in rhesus monkey plasma; assay type: ADME, cell-free, Macaca mulatta; settings: read-out: PPB (converted); summary of the method: as §1
[17] = Metabolic stability in rhesus monkey liver microsomes in presence of UDPGA; assay type: ADME, Macaca mulatta, Microsome
Summary of the method: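 Single-point measurement: compound 2 µM, microsomes 0.3 mg/mL, with UDPGA; degradation quantified by LC/MS/MS after 1 h of incubation.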

[18] = Inhibition of recombinant HIV1 integrase strand transfer activity
Homo sapiens = species: Homo sapiens; assay: Protein binding in human plasma; settings: read-out: PPB (converted)

Cytochrome P450 2C9, sequence (P11712 whole entry): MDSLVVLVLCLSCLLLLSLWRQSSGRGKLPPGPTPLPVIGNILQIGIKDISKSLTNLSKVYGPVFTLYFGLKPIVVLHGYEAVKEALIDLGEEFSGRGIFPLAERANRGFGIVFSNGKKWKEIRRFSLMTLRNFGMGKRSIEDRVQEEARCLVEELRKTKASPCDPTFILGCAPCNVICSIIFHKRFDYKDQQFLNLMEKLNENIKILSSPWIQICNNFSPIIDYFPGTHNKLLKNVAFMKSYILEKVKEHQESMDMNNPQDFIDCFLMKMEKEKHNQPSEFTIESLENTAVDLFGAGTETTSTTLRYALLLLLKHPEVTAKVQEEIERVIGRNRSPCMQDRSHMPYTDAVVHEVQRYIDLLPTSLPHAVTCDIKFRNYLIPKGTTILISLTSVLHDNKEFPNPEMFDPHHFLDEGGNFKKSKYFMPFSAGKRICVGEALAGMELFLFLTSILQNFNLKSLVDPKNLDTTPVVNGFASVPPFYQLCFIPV
Voltage-gated inwardly rectifying potassium channel KCNH2, sequence (Q12809 whole entry): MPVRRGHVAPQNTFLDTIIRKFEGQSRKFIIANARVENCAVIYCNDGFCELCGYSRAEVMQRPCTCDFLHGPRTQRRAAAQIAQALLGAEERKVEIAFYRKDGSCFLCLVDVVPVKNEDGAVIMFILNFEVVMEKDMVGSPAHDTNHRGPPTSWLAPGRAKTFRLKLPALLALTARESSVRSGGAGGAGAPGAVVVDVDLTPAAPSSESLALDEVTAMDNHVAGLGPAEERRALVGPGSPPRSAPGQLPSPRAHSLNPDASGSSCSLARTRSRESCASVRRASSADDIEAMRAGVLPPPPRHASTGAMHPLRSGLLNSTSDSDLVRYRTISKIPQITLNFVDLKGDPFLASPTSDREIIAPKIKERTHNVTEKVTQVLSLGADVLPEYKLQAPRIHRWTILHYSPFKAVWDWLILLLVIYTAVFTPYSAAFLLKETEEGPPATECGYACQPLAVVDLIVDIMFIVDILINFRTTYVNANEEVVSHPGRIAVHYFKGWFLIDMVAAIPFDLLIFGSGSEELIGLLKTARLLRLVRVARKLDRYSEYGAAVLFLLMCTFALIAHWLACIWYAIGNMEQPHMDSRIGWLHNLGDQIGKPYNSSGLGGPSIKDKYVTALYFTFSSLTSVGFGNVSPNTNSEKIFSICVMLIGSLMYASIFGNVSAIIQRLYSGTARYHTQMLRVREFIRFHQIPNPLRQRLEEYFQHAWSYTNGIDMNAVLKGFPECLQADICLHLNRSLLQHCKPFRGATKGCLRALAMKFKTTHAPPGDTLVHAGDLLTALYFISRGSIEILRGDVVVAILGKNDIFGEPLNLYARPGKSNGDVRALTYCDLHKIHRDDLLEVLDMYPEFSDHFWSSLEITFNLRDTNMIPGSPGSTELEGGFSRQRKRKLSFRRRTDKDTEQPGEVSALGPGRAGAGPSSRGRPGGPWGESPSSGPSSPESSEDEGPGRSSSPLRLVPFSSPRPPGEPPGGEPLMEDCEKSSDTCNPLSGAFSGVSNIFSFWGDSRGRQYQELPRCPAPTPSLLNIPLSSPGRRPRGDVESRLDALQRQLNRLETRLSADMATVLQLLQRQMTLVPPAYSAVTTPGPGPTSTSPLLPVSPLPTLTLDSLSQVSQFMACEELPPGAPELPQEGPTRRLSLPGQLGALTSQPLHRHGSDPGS
Cytochrome P450 3A4, sequence (P08684 whole entry): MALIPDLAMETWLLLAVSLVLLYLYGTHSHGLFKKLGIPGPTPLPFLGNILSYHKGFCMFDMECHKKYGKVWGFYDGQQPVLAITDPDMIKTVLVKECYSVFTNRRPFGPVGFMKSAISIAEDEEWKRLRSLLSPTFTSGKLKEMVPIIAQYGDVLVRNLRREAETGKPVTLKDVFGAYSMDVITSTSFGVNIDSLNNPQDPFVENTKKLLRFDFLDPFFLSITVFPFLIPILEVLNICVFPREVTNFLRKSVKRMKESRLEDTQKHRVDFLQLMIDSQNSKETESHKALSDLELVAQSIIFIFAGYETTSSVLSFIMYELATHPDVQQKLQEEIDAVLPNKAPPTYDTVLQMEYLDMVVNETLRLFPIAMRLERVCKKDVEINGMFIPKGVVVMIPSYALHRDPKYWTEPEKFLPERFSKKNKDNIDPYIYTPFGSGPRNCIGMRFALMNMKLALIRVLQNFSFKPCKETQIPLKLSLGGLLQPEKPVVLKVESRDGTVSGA
Cytochrome P450 2D6, sequence (P10635 whole entry): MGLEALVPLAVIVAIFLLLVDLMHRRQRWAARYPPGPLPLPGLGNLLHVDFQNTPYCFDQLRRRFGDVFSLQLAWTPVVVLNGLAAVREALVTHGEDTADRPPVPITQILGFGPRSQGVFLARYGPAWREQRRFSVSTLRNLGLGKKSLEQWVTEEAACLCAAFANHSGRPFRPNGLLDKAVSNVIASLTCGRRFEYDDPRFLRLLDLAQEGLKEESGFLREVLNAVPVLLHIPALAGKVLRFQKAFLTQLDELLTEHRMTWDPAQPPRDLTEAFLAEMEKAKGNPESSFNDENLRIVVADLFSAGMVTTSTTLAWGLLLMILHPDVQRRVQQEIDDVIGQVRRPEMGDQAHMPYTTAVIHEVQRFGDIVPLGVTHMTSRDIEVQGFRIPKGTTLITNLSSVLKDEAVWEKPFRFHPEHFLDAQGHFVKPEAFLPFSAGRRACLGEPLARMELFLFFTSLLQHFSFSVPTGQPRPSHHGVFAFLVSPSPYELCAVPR
Cytochrome P450 2C19, sequence (P33261 whole entry): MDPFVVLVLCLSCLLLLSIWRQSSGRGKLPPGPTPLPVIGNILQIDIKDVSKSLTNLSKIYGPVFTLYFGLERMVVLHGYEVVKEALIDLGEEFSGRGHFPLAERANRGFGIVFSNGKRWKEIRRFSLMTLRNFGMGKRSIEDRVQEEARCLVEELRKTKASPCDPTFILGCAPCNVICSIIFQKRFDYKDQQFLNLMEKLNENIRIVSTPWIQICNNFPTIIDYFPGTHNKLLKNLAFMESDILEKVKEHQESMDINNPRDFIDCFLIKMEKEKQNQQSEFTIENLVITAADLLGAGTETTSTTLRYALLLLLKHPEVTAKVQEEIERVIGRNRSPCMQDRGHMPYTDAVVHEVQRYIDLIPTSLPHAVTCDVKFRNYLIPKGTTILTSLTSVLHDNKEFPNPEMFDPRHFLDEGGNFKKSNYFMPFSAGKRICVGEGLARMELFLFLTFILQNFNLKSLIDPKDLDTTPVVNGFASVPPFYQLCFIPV

Stability (Liver microsomes): 81 %/hr
Stability (Liver): 46 %/hr
fraction unbound [3]: 0.01
fraction unbound [4]: 0.11
bioavailability [5]: 63%
bioavailability [6]: 42%
bioavailability [7]: 9%
clearance [8]: 1.8 mL/min/kg
clearance [9]: 3.8 mL/min/kg
clearance [10]: 27 mL/min/kg
IC50 [11]: > 200 µM
IC50 (DNA polymerase beta): > 200 µM
IC50 [12]: > 200 µM
IC50 [13]: > 25 µM
IC50 [14]: > 50 µM
IC50 (Cytochrome P450 1A2): > 100 µM
IC50 (Cytochrome P450 2C19): > 100 µM
IC50 (Cytochrome P450 2C9): > 100 µM
IC50 (Cytochrome P450 2D6): > 100 µM
IC50 (Cytochrome P450 3A4): > 100 µM
fraction unbound [16]: 0.14
Stability [17]: 84 %/hr
IC50 [18]: 0.007 µM
fraction unbound (Homo sapiens): 0.19
SMILES: CN(C)S(=O)(=O)N(C)[C@@H]1CCCn2c1nc(C(=O)NCc1ccc(F)cc1)c(O)c2=O
IC95 [1]: 0.016 µM
IC95 [2]: 0.044 µM
IC50 [15]: 20 µM
